Columns and labels:
[1] = test system: HepG2; assay: Antioxidant activity in human HepG2 cells assessed as inhibition of ABAP-induced peroxyl radical generation incubated for 60 mins measured for 60 mins by DCFH-DA probe based fluorescence assay; assay type: functional, cell-based; conditions: HepG2, 1 h
Procedure, shortened: (§1)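 HepG2 cells grown in MEM Earle's with gentamycin, L-alanyl-L-glutamine, nonessential amino acids, sodium pyruvate and 10% FBS at 37 °C, 5% CO2. 80 000 cells per well were seeded 24 h ahead, ~50% confluent at testing. Sesquiterpenoids were dissolved in DMSO, giving 1% DMSO final in all wells including controls. IC50 from dose–response Hill-slope fit, three experiments, mean ± SD.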

[2] = test system: HepG2; assay: Antioxidant activity in human HepG2 cells assessed as inhibition of cumene hydroperoxide-mediated lipid peroxidation incubated for 60 mins followed by cumOOH addition for 60 mins measured for 60 mins by C11-BODIPY probe based fluorescence assay; assay type: functional, cell-based; conditions: HepG2, 1 h; procedure, shortened: as §1
[3] = test system: K562; assay: Cytotoxicity against human K562 cells assessed as inhibition of cell growth after 5 days by MTT assay; assay type: cell-based; conditions: K562, 120 h
Procedure, shortened: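 K562 cells kept in antibiotic-free RPMI with 2-mercaptoethanol (2 μM), L-glutamine (2 mM) and 10% FCS. 100 μL of cells at 40 000 cells/mL were mixed with 100 μL of serially diluted compound (DMSO stock) in medium, with a drug-free control. Incubation 5 days, 37 °C, 5% CO2. MTT (3 mg/mL) for 3 h, formazan taken up in DMSO, read at 540 and 690 nm. IC50 as % of control growth, three experiments.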

Compound	IC50 [1] [µM]	IC50 [2] [µM]	IC50 [3] [µM]
Cc1ccc([C@]2(C)CC[C@@H](C(C)(C)O)O2)cc1O	18	31	> 50
O=c1c(O)c(-c2ccc(O)c(O)c2)oc2cc(O)cc(O)c12 [QUERCETIN]	65	12	2.5
Cc1ccc([C@]2(C)CC[C@@H](C(C)(C)O)O2)cc1	> 100	> 100	> 50
CC(C)=CCC[C@](C)(O)c1ccc(C)cc1	> 100	> 100	> 50

Reference: ChEMBL document CHEMBL4251709, “Synthesis, Biological Investigation, and Structural Revision of Sielboldianin A” (J Nat Prod, 2018)
